# From ChEMBL document CHEMBL1122333, “Synthesis and biological activities of the Z isomers of carbapenem antibiotics” (J Med Chem, 1983)
# Legend:
# [1] = (§1) Half-life of 10% mouse kidney homogenate is tested; assay type: ADME; conditions: 10% mouse kidney homogenate
# Procedure, shortened: (§2)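 Carbapenem at 50 μg/mL incubated in 10% mouse kidney homogenate at 30 °C to assess stability to mouse renal enzyme(s).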
# [2] = tested on: Escherichia coli; assay: Tested for inhibition of intraperitoneal infection against Escherichia coli O-111; assay type: functional
# Procedure, shortened: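 Protection assay run in Slc:ICR mice. ED50 was calculated by the Reed and Muench method from survival recorded 5 days after infection.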
# [3] = tested on: Klebsiella pneumoniae; assay: Tested for beta-lactamase inhibitory activity of the 5,6-cis-carbapenem antibiotic on penicillinase against Klebsiella pneumoniae TN1698; assay type: functional, organism-based; conditions: for IC50: Klebsiella pneumoniae, read-out: I50
# [4] = tested on: Klebsiella pneumoniae; assay: Tested for minimum inhibitory concentration against Klebsiella pneumoniae TN1655 on ampicillin at a concentration of 0.1 ug/mL into the agar plate; assay type: functional
# [5] = tested on: Proteus vulgaris; assay: beta-lactamase inhibitory activity of the 5,6-cis-carbapenem antibiotic on cephalosporinase against Proteus vulgaris GN4413; assay type: functional, organism-based; conditions: for IC50: Proteus vulgaris, read-out: I50
# [6] = tested on: Staphylococcus aureus; assay: Tested for beta-lactamase inhibitory activity of the 5,6-cis-carbapenem antibiotic on penicillinase against Staphylococcus aureus 1840; assay type: functional, organism-based; conditions: read-out: I50
# [7] = tested on: Serratia marcescens; assay: beta-lactamase inhibitory activity of the 5,6-cis-carbapenem antibiotic on cephalosporinase against Serratia marcescens TN81; assay type: functional, organism-based, serratia marcesc; conditions: for IC50: Serratia marcescens, read-out: I50
# [8] = tested on: Staphylococcus aureus; assay: Tested for minimum inhibitory concentration against Staphylococcus aureus 1840 on ampicillin at a concentration of 0.1 ug/mL into the agar plate; assay type: functional
# [9] = tested on: Proteus vulgaris; assay: Tested for minimum inhibitory concentration against Proteus vulgaris GN4815 on cefotiam at a concentration of 0.1 ug/mL into the agar plate
# [10] = tested on: Serratia marcescens; assay: Tested for minimum inhibitory concentration against Serratia marcescens 12648 on cefotiam at a concentration of 0.1 ug/mL into the agar plate
# [11] = tested on: Serratia marcescens; assay: Tested for minimum inhibitory concentration against Serratia marcescens IFO 12648; assay type: functional
# Procedure, shortened: (§3)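 Agar dilution MIC on Trypticase soy agar. Each plate was inoculated with one loopful of a 10^8 cfu/mL bacterial suspension.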
# [12] = tested on: Proteus vulgaris; assay: Minimum inhibitory concentration against Proteus vulgaris GN4815 on cefotiam at a concentration of 0.1 ug/mL into the agar plate
# [13] = tested on: Acinetobacter calcoaceticus; assay: Minimum inhibitory concentration against Acinetobacter calcoacet IFO 13006; assay type: functional
# Procedure, shortened: (§4)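 MIC by agar dilution on Trypticase soy agar. Inoculum was one loopful of a 10^8 cfu/mL bacterial suspension.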
# [14] = tested on: Escherichia coli; assay: Tested for minimum inhibitory concentration against Escherichia coli O-111; assay type: functional; procedure, shortened: as §4
# [15] = tested on: Pseudomonas aeruginosa; assay: Tested for minimum inhibitory concentration against Pseudomonas aeruginosa IFO 3455; assay type: functional; procedure, shortened: as §3
# [16] = tested on: Proteus vulgaris; assay: Tested for minimum inhibitory concentration against Proteus vulgaris IFO 3988; assay type: functional; procedure, shortened: as §4
# [17] = tested on: Proteus vulgaris; assay: tested for minimum inhibitory concentration against Proteus vulgaris GN4815 on cefotiam at a concentration of 0.1 ug/mL into the agar plate
# [18] = tested on: Klebsiella pneumoniae; assay: Tested for minimum inhibitory concentration against Klebsiella pneumoniae TN1655 on ampicillin at a concentration of 0.1 ug/mL into the agar plate
# [19] = tested for minimum inhibitory concentration against […] 12486 on ampicillin at a concentration of 0.1 ug/mL into the agar plate; assay type: functional
# [20] = tested on: Citrobacter freundii; assay: Tested for minimum inhibitory concentration against […] IFO 12681; assay type: functional; procedure, shortened: as §3
# [21] = tested on: Klebsiella pneumoniae; assay: Tested for minimum inhibitory concentration against Klebsiella pneumoniae DT; assay type: functional; procedure, shortened: as §3
# [22] = tested on: Proteus mirabilis; assay: Tested for minimum inhibitory concentration against […] IFO 3849; assay type: functional; procedure, shortened: as §3
# [23] = tested on: Morganella morganii; assay: Tested for minimum inhibitory concentration against […] IFO 3168; assay type: functional; procedure, shortened: as §3
# [24] = tested on: Enterobacter cloacae; assay: Tested for minimum inhibitory concentration against […] IFO 12937; assay type: functional; procedure, shortened: as §3
# [25] = tested on: Escherichia coli; assay: Tested for minimum inhibitory concentration against Escherichia coli T-7; assay type: functional; procedure, shortened: as §3
# [26] = tested on: Staphylococcus aureus; assay: Tested for minimum inhibitory concentration against Staphylococcus aureus 308 A-1; assay type: functional; procedure, shortened: as §3
# [27] = species on record: Mus musculus; assay: as §1; assay type: ADME; conditions: in vitro; procedure, shortened: as §2
# [28] = Escherichia coli, ip, read-out: ED50
# [29] = Acinetobacter calcoaceticus, IFO 13006, read-out: MIC
# [30] = Pseudomonas aeruginosa, IFO 3455, read-out: MIC
smiles,measurement,setting,value
CC(=O)[N-]/C=C/SC1=C(C(=O)[O-])N2C(=O)[C@@H](C(C)O)[C@H]2C1.[Na+].[Na+] (some centres undefined),half-life,[1],40 min
same,ED50,[2]; [28],17.7 mg/kg
same,IC50,[3],320 ng/mL
same,MIC,[4],100 µg/mL
same,IC50,[5],1.5 µg/mL
same,IC50,[6],0.065 µg/mL
same,IC50,[7],0.0011 µg/mL
same,MIC,[8],1.56 µg/mL
same,MIC,[9],400 µg/mL
same,MIC,[10],25 µg/mL
CC(=O)N/C=C/[S+]([O-])C1=C(C(=O)[O-])N2C(=O)[C@@H](C(C)(C)OS(=O)(=O)[O-])[C@H]2C1.[Na+].[Na+] (some centres undefined),half-life,[1],37 min
same,ED50,[2]; [28],> 100 mg/kg
same,IC50,[3],5.2 ng/mL
same,MIC,[4],6.25 µg/mL
same,IC50,[5],0.00037 µg/mL
same,IC50,[6],0.21 µg/mL
same,I50,[7],55 ng/mL
same,MIC,"[11]; Serratia marcescens, IFO 12648, read-out: MIC",12.5 µg/mL
same,MIC,[12],1.56 µg/mL
same,MIC,[10],6.25 µg/mL
CC(=O)N/C=C\SC1=C(C(=O)[O-])N2C(=O)[C@@H](C(C)(C)O)[C@H]2C1.[Na+],half-life,[1],19 min
same,ED50,[2]; [28],> 50 mg/kg
same,IC50,[3],220 ng/mL
same,MIC,[4],100 µg/mL
same,IC50,[5],0.017 µg/mL
same,IC50,[7],0.0053 µg/mL
same,MIC,[8],12.5 µg/mL
same,MIC,[12],25 µg/mL
same,MIC,[10],12.5 µg/mL
CC(=O)N/C=C/SC1=C(C(=O)[O-])N2C(=O)[C@@H](C(C)O)[C@H]2C1.[Na+] (some centres undefined),half-life,[1],12 min
same,MIC,[13]; [29],3.13 µg/mL
same,ED50,[2]; [28],> 50 mg/kg
same,MIC,"[14]; Escherichia coli, read-out: MIC",0.39 µg/mL
same,MIC,[15]; [30],100 µg/mL
same,MIC,"[16]; Proteus vulgaris, IFO 3988, read-out: MIC",3.13 µg/mL
CC(=O)N/C=C/SC1=C(C(=O)[O-])N2C(=O)[C@@H](C(C)OS(=O)(=O)[O-])[C@H]2C1.[Na+].[Na+] (some centres undefined),half-life,[1],21 min
same,ED50,[2]; [28],> 50 mg/kg
same,MIC,[15]; [30],3.13 µg/mL
CC(=O)N/C=C/SC1=C(C(=O)[O-])N2C(=O)[C@@H](C(C)(C)OS(=O)(=O)[O-])[C@H]2C1.[Na+].[Na+],half-life,[1],7 min
same,ED50,[2]; [28],> 50 mg/kg
CC(=O)N/C=C\[S+]([O-])C1=C(C(=O)[O-])N2C(=O)[C@@H](C(C)O)[C@H]2C1.[Na+] (some centres undefined),IC50,[3],2.4 ng/mL
same,IC50,[5],0.019 µg/mL
same,IC50,[6],0.00055 µg/mL
same,IC50,[7],0.00029 µg/mL
same,MIC,[8],6.25 µg/mL
same,MIC,[17],400 µg/mL
same,MIC,[18],100 µg/mL
CC(=O)N/C=C\SC1=C(C(=O)[O-])N2C(=O)[C@@H](C(C)OS(=O)(=O)[O-])[C@H]2C1.[Na+].[Na+] (some centres undefined),half-life,[1],42 min
same,ED50,[2]; [28],> 50 mg/kg
same,IC50,[3],1.8 ng/mL
same,MIC,[4],25 µg/mL
same,IC50,[5],0.00035 µg/mL
same,MIC,[19],12.5 µg/mL
same,IC50,[6],0.014 µg/mL
same,IC50,[7],0.001 µg/mL
same,MIC,[12],1.56 µg/mL
CC(=O)N/C=C\[S+]([O-])C1=C(C(=O)[O-])N2C(=O)[C@@H](C(C)OS(=O)(=O)[O-])[C@H]2C1.[Na+].[Na+] (some centres undefined),IC50,[3],0.08 ng/mL
same,IC50,[5],0.00016 µg/mL
same,IC50,[6],0.0034 µg/mL
same,IC50,[7],0.00034 µg/mL
same,MIC,[8],50 µg/mL
same,MIC,[12],50 µg/mL
same,MIC,[10],25 µg/mL
CC(=O)N/C=C\SC1=C(C(=O)[O-])N2C(=O)[C@@H](C(C)(C)OS(=O)(=O)[O-])[C@H]2C1.[Na+].[Na+],half-life,[1],19 min
same,ED50,[2]; [28],> 50 mg/kg
same,IC50,[3],28 ng/mL
same,MIC,[4],50 µg/mL
same,IC50,[5],0.0038 µg/mL
same,IC50,[6],1 µg/mL
same,IC50,[7],0.051 µg/mL
same,MIC,[8],50 µg/mL
same,MIC,[12],1.56 µg/mL
same,MIC,[10],25 µg/mL
CC(=O)N/C=C\[S+]([O-])C1=C(C(=O)[O-])N2C(=O)[C@@H](C(C)(C)OS(=O)(=O)[O-])[C@H]2C1.[Na+].[Na+] (some centres undefined),ED50,[2]; [28],> 50 mg/kg
same,IC50,[3],1 ng/mL
same,MIC,[4],3.13 µg/mL
same,IC50,[5],0.00055 µg/mL
same,IC50,[6],0.24 µg/mL
same,IC50,[7],0.018 µg/mL
same,MIC,[8],50 µg/mL
same,MIC,[12],0.78 µg/mL
same,MIC,[10],12.5 µg/mL
CC(=O)N/C=C/SC1=C(C(=O)[O-])N2C(=O)[C@@H](C(C)(C)O)[C@H]2C1.[Na+],half-life,[1],8 min
same,ED50,[2]; [28],> 50 mg/kg
CC(=O)N/C=C/[S+]([O-])C1=C(C(=O)[O-])N2C(=O)[C@@H](C(C)(C)O)[C@H]2C1.[Na+] (stereo in doubt; 2),MIC,[20],0.2 µg/mL
same,ED50,[2],20 mg/kg
same,MIC,[14],<0.1 µg/mL
same,MIC,[16],3.13 µg/mL
CC(=O)N/C=C\[S+]([O-])C1=C(C(=O)[O-])N2C(=O)[C@@H](C(C)(C)O)[C@H]2C1.[Na+] (stereo in doubt; 11),MIC,[13]; [29],50 µg/mL
same,MIC,[14],<0.1 µg/mL
same,I50,[3],3.8 ng/mL
same,MIC,[21],3.13 µg/mL
same,MIC,[4],3.13 µg/mL
same,I50,[5],1.1 ng/mL
same,MIC,[16],25 µg/mL
same,MIC,[22],12.5 µg/mL
same,I50,[7],0.34 ng/mL
same,MIC,[11],3.13 µg/mL
same,MIC,[8],6.25 µg/mL
same,MIC,[23],12.5 µg/mL
same,MIC,[10],12.5 µg/mL
CC(=O)N/C=C/[S+]([O-])C1=C(C(=O)[O-])N2C(=O)[C@@H](C(C)(C)O)[C@H]2C1.[Na+] (stereo in doubt; 20),MIC,[13],12.5 µg/mL
same,MIC,[20],3.13 µg/mL
same,MIC,[24],25 µg/mL
same,ED50,[2]; [28],28.1 mg/kg
same,MIC,[25],25 µg/mL
same,IC50,[3],80 ng/mL
same,IC50,[5],0.0028 µg/mL
same,MIC,[15],25 µg/mL
same,MIC,[16],12.5 µg/mL
same,MIC,[22],12.5 µg/mL
same,IC50,[6],0.54 µg/mL
same,IC50,[7],0.00078 µg/mL
same,MIC,[26],3.13 µg/mL
same,MIC,[23],25 µg/mL
CC(=O)N/C=C\[S+]([O-])C1=C(C(=O)[O-])N2C(=O)[C@@H](C(C)(C)O)[C@H]2C1.[Na+] (stereo in doubt; 22),T1/2,[27],> 250 min
same,MIC,[20],12.5 µg/mL
same,MIC,[24],50 µg/mL
same,MIC,[25],25 µg/mL
same,I50,[3],110 ng/mL
same,MIC,[21],12.5 µg/mL
same,I50,[5],14 ng/mL
same,MIC,[16],100 µg/mL
same,MIC,[22],50 µg/mL
same,IC50,[6],0.59 µg/mL
same,I50,[7],3.3 ng/mL
same,MIC,[11],25 µg/mL
same,MIC,[26],3.13 µg/mL
same,MIC,[23],100 µg/mL
